Assay outcomes deposited in PubChem by Sanford-Burnham Center for Chemical Genomics.
A selection follows.
Apaf-1 act – activators of human Apaf-1 apoptosome | O14727 | Apaf-1 apoptosome caspase-3 activation, DEVD-Rh110 fluorescence; hits give low values | activity change, negative = activation, % at 20 µM | 330,000 compounds, 0.31% hits | AID 489031;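 active = activity change at or below -40% at 20 µM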
Target sequence (O14727 whole entry, looked up): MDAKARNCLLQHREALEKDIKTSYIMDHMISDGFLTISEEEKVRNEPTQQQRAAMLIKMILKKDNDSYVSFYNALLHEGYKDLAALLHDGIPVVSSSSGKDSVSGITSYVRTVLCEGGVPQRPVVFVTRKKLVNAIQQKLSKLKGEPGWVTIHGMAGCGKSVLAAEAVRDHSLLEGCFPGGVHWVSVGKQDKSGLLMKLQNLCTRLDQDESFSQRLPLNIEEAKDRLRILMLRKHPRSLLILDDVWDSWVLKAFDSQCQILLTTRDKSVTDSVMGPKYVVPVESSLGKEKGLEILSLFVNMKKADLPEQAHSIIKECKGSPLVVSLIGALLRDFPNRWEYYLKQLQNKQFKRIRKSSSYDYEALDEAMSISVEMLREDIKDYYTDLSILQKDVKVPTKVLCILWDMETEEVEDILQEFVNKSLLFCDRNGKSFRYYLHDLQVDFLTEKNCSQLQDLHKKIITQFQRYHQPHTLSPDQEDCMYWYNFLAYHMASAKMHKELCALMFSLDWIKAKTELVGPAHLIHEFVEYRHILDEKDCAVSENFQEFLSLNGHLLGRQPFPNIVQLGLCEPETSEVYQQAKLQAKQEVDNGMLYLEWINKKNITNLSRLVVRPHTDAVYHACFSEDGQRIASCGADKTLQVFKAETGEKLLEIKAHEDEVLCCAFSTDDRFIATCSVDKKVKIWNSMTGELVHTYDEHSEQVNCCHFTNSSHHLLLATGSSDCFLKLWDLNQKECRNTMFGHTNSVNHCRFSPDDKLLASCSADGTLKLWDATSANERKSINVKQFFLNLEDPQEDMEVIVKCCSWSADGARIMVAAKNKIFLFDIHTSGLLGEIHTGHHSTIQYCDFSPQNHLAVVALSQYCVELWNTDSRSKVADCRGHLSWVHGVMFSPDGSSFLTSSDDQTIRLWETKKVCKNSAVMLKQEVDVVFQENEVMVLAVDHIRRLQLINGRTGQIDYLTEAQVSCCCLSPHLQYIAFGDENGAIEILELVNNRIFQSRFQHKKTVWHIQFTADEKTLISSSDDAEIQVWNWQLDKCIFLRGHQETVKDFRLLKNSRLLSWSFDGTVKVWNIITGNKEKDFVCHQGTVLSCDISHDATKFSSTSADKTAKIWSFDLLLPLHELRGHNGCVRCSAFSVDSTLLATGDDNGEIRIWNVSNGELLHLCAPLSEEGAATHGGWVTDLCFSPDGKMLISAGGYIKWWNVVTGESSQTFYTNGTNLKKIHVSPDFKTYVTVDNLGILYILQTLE
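Material: reconstituted apoptosome of Apaf-1, cytochrome c, caspase-9, procaspase-3; times: 30 min preincubation, 50 min reaction, room temperature; measured by: fluorescence, 540 nm emission, 480 nm excitation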
Rh110 act interf – interferes with Rh110 fluorescence, flagging false Apaf-1 activators. shares compounds with Apaf-1 act. Rh110 fluorescence interference, quenched caspase reaction, Ex480/Em540. fluorescence interference (activity change), % at 20 µM, hits read low. 980 tested, under 10 active. AID 504616;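 active = mean activity change at or below -40% when tested at 20 µM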
Apaf-1 act conf – confirmation of human Apaf-1 activators. shares compounds with Apaf-1 act. reconstituted apoptosome caspase-3 activity, DEVD-Rh110 fluorescence; hits give low values. activity change, negative = activation, % at 20 µM. 980 compounds, 5% hits. AID 504617;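 active = mean activity change at or below -40%, meaning activation of 40% or more, at 20 µM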
* hit, by the source's call; . = no result shown.

SMILES	Apaf-1 act	Rh110 act interf	Apaf-1 act conf
COc1ccc2sc3ccccc3c(=O)c2c1	-76.7*	1.3	16.4
COc1ccccc1C(CNC(=O)c1cccc(S(=O)(=O)Nc2ccc(C)cc2)c1)N(C)C (stereo not drawn)	46.1	.	.
COc1ccc2nc3cccc(OC)c3nc2c1	96.6	.	.
OCc1cc(C(O)CNCCCCCCOCCCCc2ccccc2)ccc1O (stereo not drawn)	41.5	.	.
O=C(COC(=O)c1ccccc1Sc1ccc(C(F)(F)F)cc1[N+](=O)[O-])NC(=O)NC1CCCC1	40.4	.	.
C=CCn1c(N)c(C(=O)Nc2cccc(C)c2)c2nc3ccccc3nc21	47.5	.	.
COc1cc(OC)c2c(-c3ccccc3)cc(=O)oc2c1C(CCN1CCCC(C)C1)c1ccc2c(c1)OCO2 (stereo not drawn)	56.2	.	.
COc1ccc(NC(=O)C(c2ccccn2)N(C(C)=O)c2ccc(C)cc2)cc1 (stereo not drawn)	-415.4*	7.6	6.0
Cc1c(C(=O)N2CCOCC2)c(S(=O)(=O)Nc2cccc(Br)c2)c(C)n1C	-43.6*	4.1	11.9
COc1ccc2nc3cc(Cl)ccc3c(Nc3cc(CN4CCCC4)c(O)c(CN4CCCC4)c3)c2n1	62.4	.	.
COc1cc(/C=C2/C(=O)N(c3ccc(C(=O)O)cc3)N=C2C)cc(OC)c1O	77.6	.	.
O=C1c2ccccc2C(=O)C1(O)O	68.0	.	.
COc1cc2c(cc1OC)C1=C(C#N)CCC(=O)N1CC2	50.0	.	.
Cc1[nH]n(-c2ccccc2)c(=O)c1C(C[N+](=O)[O-])c1ccc(Cl)cc1 (stereo not drawn)	88.2	.	.
O=C1CCN(Cc2ccccc2)C=C1c1ccc(Cl)cc1	47.3	.	.
NC1=NC[C@@H](Cc2ccc(O)cc2)N1CCCCC1CCCCC1	50.9	.	.
COc1ccc(S(=O)(=O)NNC(=O)c2cc3c4ccccc4n(C)c3s2)cc1	-407.3*	-2.8	14.0
CCN1CCN(S(=O)(=O)c2ccc(Cl)c(C(=O)N(C)Cc3cccc(Cl)c3Cl)c2)CC1	42.6	.	.
COc1ccc(C[C@H]2CN3C(=NC[C@@H]3C(C)C)N2C[C@H](C)NC(=O)c2ccc(C)c(Br)c2)cc1	48.1	.	.
COc1cc(OC)c(C2CC(=O)N3CN(c4ccccc4C)CSC3=C2C#N)cc1OC (stereo not drawn)	66.2	.	.
CCOC(=O)c1cnc(SCC(=O)N2CCN(C(=O)c3ccco3)CC2)nc1N	-93.1*	1.2	9.9
Cc1ccc(SCC(=O)Nc2nccs2)cc1	-524.1*	-5.2	9.3
CCn1c(=O)c([N+](=O)[O-])c(NC2CCS(=O)(=O)C2)c2ccccc21 (stereo not drawn)	-162.4*	12.0	11.5
CCN1CCN(c2ccc(S(=O)(=O)N3CCOCC3)cc2NC(=O)CC(C)C)CC1	50.1	.	.
COc1ccc(-n2nc3ccc(N)cc3n2)cc1Cl	95.4	.	.
SMILES	Apaf-1 act	Rh110 act interf	Apaf-1 act conf
Cc1cccc(NC2=C(NCCO)C(=O)c3ccccc3C2=O)c1	56.3	.	.
COC(=O)C1=C(C)NC(C)=C(C(=O)OC(C)C)C1c1cccc2nonc12 (stereo not drawn)	-207.2*	1.0	7.5
CCOC(=O)Cc1csc(N/C(=N/S(=O)(=O)c2ccc(Cl)cc2)c2ccccc2)n1	63.2	.	.
NC(=O)C1CCN(C(=O)COc2cccc3ccccc23)CC1	-195.4*	13.7	9.8
COC(=O)c1ccccc1NC1=C/C(=N\S(=O)(=O)c2ccc(C(=O)O)cc2)c2ccccc2C1=O	95.2	.	.
COc1ccc(C(=O)CN2C(=O)c3ccccc3C2=O)cc1	-164.6*	9.8	10.6
COc1ccccc1NC(=O)Nc1ccccc1C(N)=O	-630.4*	5.5	6.5
CC(=O)c1ccc(N2CCN(S(=O)(=O)c3ccc4c5c3CC(=O)N5CC(C)S4)CC2)cc1 (stereo not drawn)	55.7	.	.
Cc1cc2cc(CNS(=O)(=O)c3ccccc3)ccc2n1C	60.9	.	.
O=C(NCc1ccc2c(c1)OCO2)c1cc(-c2ccccc2)c(N2CCOCC2)s1	-287.3*	8.3	22.3
C#CCOCCOCCOCCNc1nc(N2CCN(C(=O)[C@H]([C@@H](C)CC)n3cc([C@@H](N)CC(C)C)nn3)CC2)nc(N2CCN(C(=O)[C@H](Cc3cc4ccccc4[nH]3)n3cc([C@@H](N)CC(C)C)nn3)CC2)n1	57.7	.	.
Nc1nc(SCC(=O)Nc2cc(-c3ccccc3)nn2-c2ccccc2)n[nH]1	-41.2*	7.5	4.7
COC(=O)c1nn(-c2ccc(OC)cc2)c(=O)cc1NN	42.2	.	.
Cc1ccc(S(=O)(=O)N2CCN(C(=O)COC(=O)c3ccc([N+](=O)[O-])o3)CC2)c(C)c1	59.3	.	.
C#CCOCCOCCOCCNc1nc(N2CCN(C(=O)CCCCCCCCCCNC(=O)[C@H]([C@@H](C)CC)n3cc(CCCCCN)nn3)CC2)nc(N2CCN(C(=O)CCCCCCCCCCNC(=O)[C@H]([C@@H](C)CC)n3cc(CCCCN=C(N)N)nn3)CC2)n1	71.5	.	.
COCCCC1CCN(Cc2nc(-c3ccccc3)no2)CC1	-50.8*	6.6	11.0
c1nc(NCC2(N3CCOCC3)CCCCC2)c2ccsc2n1	-312.6*	6.9	14.7
COc1ccccc1C(=O)NC(CCSC)C(=O)N1CCC(Cc2ccccc2)CC1 (stereo not drawn)	44.0	.	.
O=C(Nc1ccccc1)c1ccc2nc(-c3ccco3)c(-c3ccco3)nc2c1	60.0	.	.
COc1ccc(O)c(C(=O)c2cc(C#N)c(=O)n(-c3c(C)n(C)n(-c4ccccc4)c3=O)c2)c1	-40.3*	4.1	13.3
CCc1ccc(S(=O)(=O)/N=C2\C=C(NS(=O)(=O)c3ccccc3)C(=O)c3ccccc32)cc1	57.4	.	.
Cc1c(/C=N/Nc2nc3ccccc3[nH]2)c2ccccc2n1C	43.4	.	.
Cc1cc(OCC(=O)NCCO)ccc1Cl	-53.5*	7.0	10.5
COc1cc(NC(C)CCCN)c2ncccc2c1 (stereo not drawn)	92.5	.	.
Nc1c(C(=O)NCc2ccco2)c2nc3ccccc3nc2n1CCc1ccc(F)cc1	77.6	.	.
SMILES	Apaf-1 act	Rh110 act interf	Apaf-1 act conf
CCN(CC)CCNC(=O)c1ccc(NC(=O)C2CC(=O)N(CCc3ccc(OC)c(OC)c3)C2)cc1 (stereo not drawn)	47.2	.	.
COC(=O)C1=C(C)N(Cc2ccccc2)C(=NCCc2c[nH]c3ccccc23)N[C@H]1c1cccc(F)c1	60.5	.	.
c1ccc(-c2noc(CN3CCN(c4cnccn4)CC3)n2)cc1	-91.8*	3.0	1.1
O=C1NC(c2ccc(-c3ccccc3[N+](=O)[O-])o2)C(C(=O)c2ccc(F)cc2)C(O)(C(F)(F)F)N1 (stereo not drawn)	51.1	.	.
CC(C)=C1C2C=CC1C1C(=O)N(c3ccc4c(c3)OCO4)C(=O)C21 (stereo not drawn)	-71.4*	0.9	9.8
CC(=O)[C@H]1[C@@H]2C(=O)N(c3cccc(Cl)c3)C(=O)[C@@H]2[C@H]2c3ccccc3C=CN21	73.0	.	.
CCC[C@@H](CN1CCC[C@H]1CN1C(N)=NC[C@H]1CC(C)C)N1C[C@@H](Cc2ccccc2)N(CCCC2CCCC2)C1=N	59.0	.	.
Cc1cc(C)nc(N/N=C/c2ccc(N3CCOCC3)cc2)n1	-67.8*	9.3	13.5
